# In ChEMBL document CHEMBL5058577, “EUbOPEN Chemogenomics Library 2 (Multiplex)” (2022):
# Tested on: Fibroblast
# Test: Multiplex assay against human fibroblast
# Assay type: toxicity, cell-based
# Procedure, shortened: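 Per cents of healthy-nucleus cells form the tubulin, mitochondrial-mass and membrane-permeability phenotype values. Live cells were stained at seeding with Hoechst33342, BioTracker Green Microtubule Cytoskeleton Dye, MitoTracker Red and Annexin V Alexa Fluor 680. After compound addition they were imaged on a CQ1 microscope at 37°C and 5% CO2, and CellPathfinder machine-learning gating split them into Hoechst high-intensity objects or normal cells, normal cells into healthy, pyknosed or fragmented nuclei, and pyknosed cells into mitotic or apoptotic.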
# [1] = 12 h, 1 µM, compound concentration 1 uM, replicate 1
# [2] = 12 h, 1 µM, compound concentration 1 uM, replicate 2
# [3] = 12 h, 10 µM, compound concentration 10 uM, replicate 1
# [4] = 12 h, 10 µM, compound concentration 10 uM, replicate 2
# [5] = 24 h, 1 µM, compound concentration 1 uM, replicate 1
# [6] = 24 h, 1 µM, compound concentration 1 uM, replicate 2
# [7] = 24 h, 10 µM, compound concentration 10 uM, replicate 1
# [8] = 24 h, 10 µM, compound concentration 10 uM, replicate 2
# [9] = 48 h, 1 µM, compound concentration 1 uM, replicate 1
# [10] = 48 h, 1 µM, compound concentration 1 uM, replicate 2
# [11] = 48 h, 10 µM, compound concentration 10 uM, replicate 1
# [12] = 48 h, 10 µM, compound concentration 10 uM, replicate 2
smiles,measurement,setting,value
CN(C)C(=O)Cn1cc(-c2ccc(-c3nnc4ccccn34)cc2)cn1,Population Apoptotic (%),[1],57%
same,Population Fragmented Nuclei (%),[1],18%
same,Population Healthy Nuclei (%),[1],60%
same,Population Hoechst High Intensity Objects (%),[1],5%
same,Population Membrane Permeable-Phenotype (%),[1],1%
same,Population Mitochondria Different-Phenotype (%),[1],3%
same,Population Mitotic Cells (%),[1],42%
same,Population Normal (%),[1],94%
same,Population Pyknosed Nuclei (%),[1],21%
same,Population Tubulin-Different-Phenotype (%),[1],22%
same,Total Cell Count,[1],139
same,Population Apoptotic (%),[2],55%
same,Population Fragmented Nuclei (%),[2],20%
same,Population Healthy Nuclei (%),[2],58%
same,Population Membrane Permeable-Phenotype (%),[2],7%
same,Population Mitochondria Different-Phenotype (%),[2],7%
same,Population Mitotic Cells (%),[2],44%
same,Population Pyknosed Nuclei (%),[2],20%
same,Population Tubulin-Different-Phenotype (%),[2],42%
same,Total Cell Count,[2],152
same,Population Apoptotic (%),[3],52%
same,Population Fragmented Nuclei (%),[3],8%
same,Population Healthy Nuclei (%),[3],63%
same,Population Hoechst High Intensity Objects (%),[3],3%
same,Population Membrane Permeable-Phenotype (%),[3],0%
same,Population Mitochondria Different-Phenotype (%),[3],6%
same,Population Mitotic Cells (%),[3],47%
same,Population Normal (%),[3],96%
same,Population Pyknosed Nuclei (%),[3],28%
same,Population Tubulin-Different-Phenotype (%),[3],31%
same,Total Cell Count,[3],140
same,Population Apoptotic (%),[4],39%
same,Population Fragmented Nuclei (%),[4],31%
same,Population Healthy Nuclei (%),[4],38%
same,Population Hoechst High Intensity Objects (%),[4],8%
same,Population Membrane Permeable-Phenotype (%),[4],15%
same,Population Mitochondria Different-Phenotype (%),[4],18%
same,Population Mitotic Cells (%),[4],60%
same,Population Normal (%),[4],91%
same,Population Pyknosed Nuclei (%),[4],29%
same,Population Tubulin-Different-Phenotype (%),[4],70%
same,Total Cell Count,[4],123
same,Population Apoptotic (%),[5],56%
same,Population Fragmented Nuclei (%),[5],23%
same,Population Healthy Nuclei (%),[5],60%
same,Population Hoechst High Intensity Objects (%),[5],0%
same,Population Membrane Permeable-Phenotype (%),[5],2%
same,Population Mitochondria Different-Phenotype (%),[5],1%
same,Population Mitotic Cells (%),[5],43%
same,Population Normal (%),[5],99%
same,Population Pyknosed Nuclei (%),[5],16%
same,Population Tubulin-Different-Phenotype (%),[5],25%
same,Total Cell Count,[5],144
same,Population Apoptotic (%),[6],54%
same,Population Hoechst High Intensity Objects (%),[6],4%
same,Population Membrane Permeable-Phenotype (%),[6],4%
same,Population Mitochondria Different-Phenotype (%),[6],3%
same,Population Mitotic Cells (%),[6],45%
same,Population Normal (%),[6],95%
same,Population Tubulin-Different-Phenotype (%),[6],41%
same,Total Cell Count,[6],142
same,Population Apoptotic (%),[7],65%
same,Population Fragmented Nuclei (%),[7],10%
same,Population Healthy Nuclei (%),[7],65%
same,Population Hoechst High Intensity Objects (%),[7],5%
same,Population Membrane Permeable-Phenotype (%),[7],2%
same,Population Mitochondria Different-Phenotype (%),[7],5%
same,Population Mitotic Cells (%),[7],34%
same,Population Normal (%),[7],94%
same,Population Pyknosed Nuclei (%),[7],24%
same,Population Tubulin-Different-Phenotype (%),[7],25%
same,Total Cell Count,[7],140
same,Population Apoptotic (%),[8],26%
same,Population Fragmented Nuclei (%),[8],36%
same,Population Healthy Nuclei (%),[8],40%
same,Population Hoechst High Intensity Objects (%),[8],9%
same,Population Membrane Permeable-Phenotype (%),[8],10%
same,Population Mitochondria Different-Phenotype (%),[8],6%
same,Population Mitotic Cells (%),[8],73%
same,Population Normal (%),[8],90%
same,Population Pyknosed Nuclei (%),[8],22%
same,Population Tubulin-Different-Phenotype (%),[8],71%
same,Total Cell Count,[8],126
same,Population Apoptotic (%),[9],58%
same,Population Fragmented Nuclei (%),[9],22%
same,Population Healthy Nuclei (%),[9],61%
same,Population Hoechst High Intensity Objects (%),[9],1%
same,Population Membrane Permeable-Phenotype (%),[9],4%
same,Population Mitochondria Different-Phenotype (%),[9],4%
same,Population Mitotic Cells (%),[9],41%
same,Population Normal (%),[9],98%
same,Population Pyknosed Nuclei (%),[9],16%
same,Population Tubulin-Different-Phenotype (%),[9],29%
same,Total Cell Count,[9],151
same,Population Apoptotic (%),[10],42%
same,Population Fragmented Nuclei (%),[10],28%
same,Population Healthy Nuclei (%),[10],52%
same,Population Hoechst High Intensity Objects (%),[10],5%
same,Population Membrane Permeable-Phenotype (%),[10],6%
same,Population Mitochondria Different-Phenotype (%),[10],2%
same,Population Mitotic Cells (%),[10],57%
same,Population Normal (%),[10],94%
same,Population Pyknosed Nuclei (%),[10],18%
same,Population Tubulin-Different-Phenotype (%),[10],46%
same,Total Cell Count,[10],147
same,Population Apoptotic (%),[11],52%
same,Population Fragmented Nuclei (%),[11],16%
same,Population Healthy Nuclei (%),[11],66%
same,Population Hoechst High Intensity Objects (%),[11],2%
same,Population Membrane Permeable-Phenotype (%),[11],0%
same,Population Mitochondria Different-Phenotype (%),[11],2%
same,Population Mitotic Cells (%),[11],47%
same,Population Normal (%),[11],97%
same,Population Pyknosed Nuclei (%),[11],17%
same,Population Tubulin-Different-Phenotype (%),[11],38%
same,Total Cell Count,[11],137
same,Population Apoptotic (%),[12],60%
same,Population Fragmented Nuclei (%),[12],44%
same,Population Healthy Nuclei (%),[12],47%
same,Population Hoechst High Intensity Objects (%),[12],3%
same,Population Membrane Permeable-Phenotype (%),[12],18%
same,Population Mitochondria Different-Phenotype (%),[12],8%
same,Population Mitotic Cells (%),[12],40%
same,Population Normal (%),[12],96%
same,Population Pyknosed Nuclei (%),[12],7%
same,Population Tubulin-Different-Phenotype (%),[12],73%
same,Total Cell Count,[12],131
